The source of these data is ChEMBL document CHEMBL4118285, “Synthesis and antibacterial activity of novel ketolides with 11,12-quinoylalkyl side chains” (2018).

Molecules are shown by their SMILES. Values after ≈ are worked out from the molar mass of the structure shown.

Common to all, as to format: functional
Experiment [1] relates to Haemophilus influenzae. The experiment in a line: Antibacterial activity against azithromycin-resistant Haemophilus influenzae 11Q373 by broth microdilution method. The gist of the method: (§1)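 MIC values were determined by broth microdilution following Clinical and Laboratory Standards Institute (CLSI) recommendations.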
A general note: Broth dilution looks for growth in wells or tubes with falling amounts of substance.

The test system of experiment [2] is Staphylococcus epidermidis. The experiment in a line: Antibacterial activity against methicillin-sensitive Staphylococcus epidermidis 11X315 by broth microdilution method. The gist of the method: as §1
For experiment [3], the system named is Staphylococcus aureus. Kind of experiment: Antibacterial activity against methicillin-resistant Staphylococcus aureus 11B117 by broth microdilution method. The gist of the method:
as §1

The test system of experiment [4] is Streptococcus pyogenes. Kind of experiment: Antibacterial activity against erythromycin-resistant Streptococcus pyogenes 11 N369 by broth microdilution method. In a few lines: as §1
Experiment [5] deals with Staphylococcus aureus. The experiment in a line: Antibacterial activity against methicillin-sensitive Staphylococcus aureus 11B122 by broth microdilution method. In a few lines: (§2)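 MICs were determined by broth microdilution following CLSI recommendations, with clarithromycin and telithromycin run as reference antibiotics.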
Experiment [6] deals with Haemophilus influenzae. The experiment in a line: Antibacterial activity against azithromycin-sensitive Haemophilus influenzae 11P042 by broth microdilution method. In a few lines:
as §2

For experiment [7], the system named is Streptococcus pneumoniae. Kind of experiment: Antibacterial activity against erythromycin-resistant Streptococcus pneumoniae 11 J011 by broth microdilution method. In a few lines: as §1
Experiment [8] concerns Streptococcus pneumoniae. Kind of experiment: Antibacterial activity against erythromycin-sensitive Streptococcus pneumoniae 11G364 by broth microdilution method. The gist of the method: as §2
Experiment [9] deals with Streptococcus pyogenes. The experiment in a line: Antibacterial activity against erythromycin-sensitive Streptococcus pyogenes 11L264 by broth microdilution method. The gist of the method:
as §2

For experiment [10], the system named is Staphylococcus epidermidis. The experiment in a line: Antibacterial activity against methicillin-resistant Staphylococcus epidermidis 11C176 by broth microdilution method. In a few lines:
as §1

In experiment [11] the test system is Staphylococcus aureus. Kind of experiment: Antibacterial activity against methicillin-resistant Staphylococcus aureus ATCC 33591 by broth microdilution method. The gist of the method:
as §1

Experiment [12] deals with Staphylococcus epidermidis. The experiment in a line: Antibacterial activity against methicillin-resistant Staphylococcus epidermidis 13-3 by broth microdilution method. The gist of the method: as §1
The test system of experiment [13] is Staphylococcus epidermidis. The experiment in a line: Antibacterial activity against methicillin-sensitive Staphylococcus epidermidis ATCC 12228 by broth microdilution method. In a few lines:
as §2

For experiment [14], the system named is Staphylococcus aureus. The experiment in a line: Antibacterial activity against methicillin-sensitive Staphylococcus aureus ATCC 29213 by broth microdilution method. In a few lines:
as §2

A further experiment relates to Klebsiella pneumoniae. The experiment in a line: Antibacterial activity against extended spectrum beta-lactamases producing Klebsiella pneumoniae ATCC 700603 by broth microdilution method. In a few lines:
as §2

For experiment [15], the system named is Moraxella catarrhalis. The experiment in a line: Antibacterial activity against clarithromycin-resistant Moraxella catarrhalis 12-2 by broth microdilution method. In a few lines: as §1
The subject of experiment [16] is Streptococcus pyogenes. The experiment in a line: Antibacterial activity against […] Streptococcus pyogenes 12-8 by broth microdilution method. The gist of the method: as §2
A further experiment has as its system Escherichia coli. The experiment in a line: Antibacterial activity against extended spectrum beta-lactamases non-producing Escherichia coli ATCC 25922 by broth microdilution method. In a few lines:
as §2

Experiment [17] concerns Moraxella catarrhalis. Kind of experiment: Antibacterial activity against clarithromycin-sensitive Moraxella catarrhalis 12-1 by broth microdilution method. In a few lines:
as §2

Experiment [18] relates to Streptococcus pyogenes. The experiment in a line: Antibacterial activity against methicillin-resistant Streptococcus pyogenes 12-1 by broth microdilution method. The gist of the method:
as §1

The test system of the next experiment is Pseudomonas aeruginosa. The experiment in a line: Antibacterial activity against Pseudomonas aeruginosa ATCC 27853 by broth microdilution method. The gist of the method:
as §2

For `CC[C@H]1OC(=O)[C@H](C)C(=O)[C@H](C)[C@@H](O[C@@H]2O[C@H](C)C[C@H](N(C)C)[C@H]2O)[C@](C)(OC)C[C@@H](C)C(=O)[C@H](C)[C@H]2N(CCCCc3cnc4ccccc4c3)C(=O)O[C@]12C`, the MIC with Haemophilus influenzae [1] is 4 µg/mL (≈ 5.03 µM); in experiment [2] it was 0.062 µg/mL (≈ 0.0779 µM); against Staphylococcus aureus [3], 64 µg/mL (≈ 80.4 µM); in the experiment on Streptococcus pyogenes [4] it was 0.5 µg/mL (≈ 0.628 µM); in the experiment with Staphylococcus aureus [5] it was 0.125 µg/mL (≈ 0.157 µM); against Haemophilus influenzae [6], 0.5 µg/mL (≈ 0.628 µM). Besides, the MIC is 0.062 µg/mL (≈ 0.0779 µM) with Streptococcus pneumoniae [7], not above 0.004 µg/mL against Streptococcus pneumoniae [8], 0.008 µg/mL (≈ 0.0101 µM) with Streptococcus pyogenes [9] and 0.062 µg/mL (≈ 0.0779 µM) in experiment [10].
For `CC[C@H]1OC(=O)[C@H](C)C(=O)[C@H](C)[C@@H](O[C@@H]2O[C@H](C)C[C@H](N(C)C)[C@H]2O)[C@](C)(OC)C[C@@H](C)C(=O)[C@H](C)[C@H]2N(CC/C=C/c3cncc4ccccc34)C(=O)O[C@]12C`, the MIC against Staphylococcus aureus [11] is 64 µg/mL (≈ 80.6 µM); in experiment [12], 64 µg/mL (≈ 80.6 µM); in experiment [13], 0.03 µg/mL (≈ 0.0378 µM); against Staphylococcus aureus [14], 0.015 µg/mL (≈ 0.0189 µM); in the experiment with Klebsiella pneumoniae it was 64 µg/mL (≈ 80.6 µM); in the experiment on Moraxella catarrhalis [15], 32 µg/mL (≈ 40.3 µM). For the same compound, the MIC against Streptococcus pyogenes [16] amounted to 0.015 µg/mL (≈ 0.0189 µM); against Escherichia coli, 16 µg/mL (≈ 20.2 µM); in the experiment on Moraxella catarrhalis [17], 0.015 µg/mL (≈ 0.0189 µM); with Streptococcus pyogenes [18], 64 µg/mL (≈ 80.6 µM); with Pseudomonas aeruginosa it was 32 µg/mL (≈ 40.3 µM).
Turning to `CC[C@H]1OC(=O)[C@H](C)C(=O)[C@H](C)[C@@H](O[C@@H]2O[C@H](C)C[C@H](N(C)C)[C@H]2O)[C@](C)(OC)C[C@@H](C)C(=O)[C@H](C)[C@H]2N(CC/C=C/c3cncc4cc(C)ccc34)C(=O)O[C@]12C`, the MIC against Staphylococcus aureus [11] is 64 µg/mL (≈ 79.2 µM); in [12], 128 µg/mL (≈ 158 µM); in experiment [13], 0.06 µg/mL (≈ 0.0743 µM); against Staphylococcus aureus [14], 0.06 µg/mL (≈ 0.0743 µM); in the experiment with Klebsiella pneumoniae, more than 256 µg/mL; against Moraxella catarrhalis [15], 32 µg/mL (≈ 39.6 µM). Moreover, the MIC in the experiment on Streptococcus pyogenes [16] is 0.015 µg/mL (≈ 0.0186 µM); with Escherichia coli it was 64 µg/mL (≈ 79.2 µM); against Moraxella catarrhalis [17] it was 0.015 µg/mL (≈ 0.0186 µM); in the experiment on Streptococcus pyogenes [18], 64 µg/mL (≈ 79.2 µM); against Pseudomonas aeruginosa, 64 µg/mL (≈ 79.2 µM).
For the compound `CC[C@H]1OC(=O)[C@H](C)C(=O)[C@H](C)[C@@H](O[C@@H]2O[C@H](C)C[C@H](N(C)C)[C@H]2O)[C@](C)(OC)C[C@@H](C)C(=O)[C@H](C)[C@H]2N(CC/C=C/c3cncc4ccc(OCc5ccccc5)cc34)C(=O)O[C@]12C`, the MIC with Staphylococcus aureus [11] was 8 µg/mL (≈ 8.89 µM); in experiment [12] it was 8 µg/mL (≈ 8.89 µM); in [13] it was 1 µg/mL (≈ 1.11 µM); with Staphylococcus aureus [14], 1 µg/mL (≈ 1.11 µM); against Klebsiella pneumoniae, more than 256 µg/mL; in the experiment on Moraxella catarrhalis [15], 4 µg/mL (≈ 4.44 µM). For the same compound, the MIC in the experiment on Streptococcus pyogenes [16] was 0.125 µg/mL (≈ 0.139 µM); against Escherichia coli, more than 256 µg/mL; with Moraxella catarrhalis [17] it was 1 µg/mL (≈ 1.11 µM); against Streptococcus pyogenes [18], 8 µg/mL (≈ 8.89 µM); against Pseudomonas aeruginosa, more than 256 µg/mL.
For the compound `CC[C@H]1OC(=O)[C@@](C)(F)C(=O)[C@H](C)[C@@H](O[C@@H]2O[C@H](C)C[C@H](N(C)C)[C@H]2O)[C@](C)(OC)C[C@@H](C)C(=O)[C@H](C)[C@H]2N(CC/C=C/c3cnc4ccccc4c3)C(=O)O[C@]12C`, the MIC in the experiment with Staphylococcus aureus [11] came out at 32 µg/mL (≈ 39.4 µM); in [12] it was 32 µg/mL (≈ 39.4 µM); in [13], 0.015 µg/mL (≈ 0.0185 µM); with Staphylococcus aureus [14], 0.015 µg/mL (≈ 0.0185 µM); in the experiment with Klebsiella pneumoniae, 32 µg/mL (≈ 39.4 µM); in the experiment with Moraxella catarrhalis [15] it was 16 µg/mL (≈ 19.7 µM). For the same compound, the MIC turned out to be 0.015 µg/mL (≈ 0.0185 µM) in the experiment with Streptococcus pyogenes [16]; 8 µg/mL (≈ 9.85 µM) with Escherichia coli; 0.015 µg/mL (≈ 0.0185 µM) with Moraxella catarrhalis [17]; 16 µg/mL (≈ 19.7 µM) with Streptococcus pyogenes [18]; 16 µg/mL (≈ 19.7 µM) in the experiment on Pseudomonas aeruginosa.
Consider `CC[C@H]1OC(=O)[C@H](C)C(=O)[C@H](C)[C@@H](O[C@@H]2O[C@H](C)C[C@H](N(C)C)[C@H]2O)[C@](C)(OC)C[C@@H](C)C(=O)[C@H](C)[C@H]2N(CC/C=C/c3cnc4ccccc4c3)C(=O)O[C@]12C`, for which the MIC came out at 4 µg/mL (≈ 5.04 µM) against Haemophilus influenzae [1]; 0.062 µg/mL (≈ 0.0781 µM) in [2]; 64 µg/mL (≈ 80.6 µM) against Staphylococcus aureus [3]; 0.25 µg/mL (≈ 0.315 µM) with Streptococcus pyogenes [4]; 0.125 µg/mL (≈ 0.157 µM) in the experiment with Staphylococcus aureus [5]; 1 µg/mL (≈ 1.26 µM) against Haemophilus influenzae [6]. Moreover, the MIC in the experiment with Streptococcus pneumoniae [7] is 0.031 µg/mL (≈ 0.039 µM); against Streptococcus pneumoniae [8] it was not above 0.004 µg/mL; in the experiment on Streptococcus pyogenes [9], not above 0.004 µg/mL; in [10], 0.062 µg/mL (≈ 0.0781 µM).
